The subject of test [1] is HUVEC. Description: Antiangiogenic activity against HUVEC assessed as inhibition of capillary-like tube formation at 1 uM after 8 hrs by Matrigel assay relative to control. Format: functional. The following applies: Homo sapiens. The method in brief: (§1)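 HUVECs (1 × 10^4 cells) suspended in EBM-2 with vehicle or compound at 1.0 or 5.0 μM and plated on Matrigel. Incubated 8 h at 37 °C. Capillary networks photographed at 100× and quantified. Inhibition of tube-like structure formation expressed relative to vehicle group.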

Another test deals with U-251. In words: Antiproliferative activity against human U251 cells after 24 hrs by MTT assay. Format: functional, cell-based. To be noted: U-251, 24 h. The method in brief:
(§2)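 MTT proliferation assay on HUVECs and on HepG2, A375, U251, B16 and HCT116 cells. Results reported as IC50.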

For test [2], the system named is HUVEC. Description: Antimigratory activity in HUVEC assessed as migration into wound area at 1 uM after 24 hrs relative to vehicle treated control. Type of test: functional, Homo sapiens. The method in brief:
(§3)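 Wound-healing assay. HUVEC monolayers scratched with a pipette, then treated with vehicle or the indicated compound concentrations. Photographs taken at 0 h and 24 h at 50×, and migration rate into the wound calculated. Mean ± SD from three independent experiments.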

Another test has as its system B16. Description: Antiproliferative activity against mouse B16 cells after 24 hrs by MTT assay. Format: functional, cell-based. The following applies: B16, 24 h. The procedure, abridged: as §2
For test [3], the system named is HUVEC. Description: Antiangiogenic activity against HUVEC assessed as inhibition of capillary-like tube formation at 5 uM after 8 hrs by Matrigel assay relative to control. Type of test: functional. To be noted: Homo sapiens. The method in brief:
as §1

Test [4] in a line: Antiproliferative activity against human HCT116 cells after 24 hrs by MTT assay. Type of test: functional, cell-based. The following applies: HCT-116, 24 h. The method in brief:
as §2

The subject of test [5] is HUVEC. In words: Antiproliferative activity against HUVEC after 24 hrs by MTT assay. Format: functional, cell-based. To be noted: Homo sapiens. The procedure, abridged: as §2
For another test, the species on record is Danio rerio. In words: Antiangiogenic activity in Flk-1-GFP transgenic zebrafish embryo after 24 hrs. Type of test: functional, organism-based. The method in brief: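 Zebrafish embryos exposed to compound at 1.25 or 2.5 μM, or to vehicle, for 24 h. Read-out is formation of the subintestinal vessel (SIV) basket-like structure, compared with vehicle-treated embryos.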

The test system of a further test is A-375. In words: Antiproliferative activity against human A375 cells after 24 hrs by MTT assay. Type of test: functional, cell-based. To be noted: A-375, 24 h. The method in brief: as §2
Test [6] relates to HUVEC. In words: Antimigratory activity in HUVEC assessed as migration into wound area at 0.5 uM after 24 hrs relative to vehicle treated control. Format: functional, Homo sapiens. The procedure, abridged: as §3
In another test the test system is HepG2. Description: Antiproliferative activity against human HepG2 cells after 24 hrs by MTT assay. Format: functional, cell-based. To be noted: HepG2, 24 h. The procedure, abridged:
as §2

This passage reports inhibition, IC50 and Activity results from ChEMBL document CHEMBL3352483, “Synthesis, structure-activity relationships and biological evaluation of barbigerone analogues as anti-proliferative and anti-angiogenesis agents” (Bioorg Med Chem Lett, 2014).

For the compound `COc1cc(OC)c(-c2coc3c4c(ccc3c2=O)OC(C)(C)C=C4)cc1OC`, in the test on HUVEC [1], the inhibition at 1 µM was determined as 23.7%. In addition, the IC50 in the test on U-251 stood at 4.1 µM; with B16, 1.23 µM; in test [4], 2.36 µM; in the test on HUVEC [5], 7.45 µM; in the test on A-375, 1.85 µM; in the test with HepG2 it was 1.77 µM. Further, the Activity in the test with HUVEC [2] turned out to be 1.65%; with HUVEC [6], 74.26%. The inhibition at 5 µM in the test on HUVEC [3] was 65.4%. In addition, the inhibition entry in the test listed under Danio rerio is “Dose-dependent effect”.
Regarding `COc1cc(OC)cc(-c2coc3c4c(ccc3c2=O)OC(C)(C)C=C4)c1`, the IC50 (in the test on U-251; with B16; in test [4]; in the test with HUVEC [5]; in the test on A-375; with HepG2) was greater than 10 µM throughout.
With `COc1cc(OC)c(-c2coc3cc(OCc4ccccc4C)ccc3c2=O)cc1OC`, the IC50 in the test on U-251 worked out at 2 µM; with B16 it was 2.15 µM; in [4], 2.9 µM; with HUVEC [5], 4.83 µM; in the test on A-375 it was 1.36 µM; in the test on HepG2, 1.86 µM.
As for `COc1ccc(OC)c(-c2coc3c4c(ccc3c2=O)OC(C)(C)C=C4)c1`, the IC50 (in the test with U-251; in the test on B16; in test [4]; in the test on HUVEC [5]; in the test with A-375; with HepG2) was greater than 10 µM in each case.
Take `COc1cc(OC)c(-c2coc3cc(OCc4ccccc4C#N)ccc3c2=O)cc1OC`: the IC50 in the test with U-251 was 0.98 µM; with B16, 2.14 µM; in test [4], greater than 10 µM; with HUVEC [5], greater than 10 µM; in the test on A-375, 0.99 µM; in the test on HepG2, greater than 10 µM.
As for `COc1cc(OC)c(-c2coc3cc(OCC=C(C)C)ccc3c2=O)cc1OC`, in the test on HUVEC [1], the inhibition at 1 µM amounted to 78.2%. The IC50 in the test with U-251 was 3.5 µM; in the test with B16, 1.09 µM; in [4] it was 0.68 µM; in the test with HUVEC [5], 3.8 µM; with A-375, 1.58 µM; in the test with HepG2 it was 0.28 µM. Moreover, the Activity in the test on HUVEC [2] is listed as 8.45%; in the test on HUVEC [6] it was 35.36%. In the test with HUVEC [3], the inhibition at 5 µM stood at 88.3%. In the test filed under Danio rerio, the inhibition result is “Dose-dependent effect”.
As for `C=CCOc1ccc2c(=O)c(-c3cc(OC)c(OC)cc3OC)coc2c1`, the IC50 was 5.9 µM in the test with U-251; 5.1 µM in the test with B16; 6.6 µM in [4]; greater than 10 µM with HUVEC [5]; 4.75 µM in the test on A-375; 3.45 µM in the test with HepG2.
Consider `COc1cccc(-c2coc3c4c(ccc3c2=O)OC(C)(C)C=C4)c1`, for which the IC50 (with U-251; in the test on B16; in test [4]; with HUVEC [5]; in the test on A-375; with HepG2) was greater than 10 µM in each case.
Regarding `CCOc1ccccc1-c1coc2c3c(ccc2c1=O)OC(C)(C)C=C3`, the IC50 (in the test on U-251; in the test on B16; in [4]; in the test with HUVEC [5]; with A-375; with HepG2) was greater than 10 µM each time.
As for `CC1(C)C=Cc2c(ccc3c(=O)c(-c4ccc(C=O)cc4)coc23)O1`, the IC50 (with U-251; in the test with B16; in [4]; with HUVEC [5]; with A-375; in the test on HepG2) was greater than 10 µM throughout.
Consider `CC1(C)C=Cc2c(ccc3c(=O)c(-c4ccc5c(c4)OCCO5)coc23)O1`, for which the IC50 (with U-251; in the test on B16; in [4]; with HUVEC [5]; in the test with A-375; in the test with HepG2) was greater than 10 µM each time.
As to `COc1cccc(C(=O)Oc2ccc3c(=O)c(-c4cc(OC)c(OC)cc4OC)coc3c2)c1`, the IC50 (in the test with U-251; with B16; in test [4]; with HUVEC [5]; in the test with A-375; in the test with HepG2) was greater than 10 µM throughout.
As to `CC1(C)C=Cc2c(ccc3c(=O)c(-c4ccc(C(F)(F)F)cc4Cl)coc23)O1`, the IC50 in the test with U-251 is 2.5 µM; in the test with B16, 3.55 µM; in [4] it was 3.8 µM; with HUVEC [5], greater than 10 µM; in the test with A-375, 8.9 µM; in the test on HepG2, greater than 10 µM.
As for `COc1ccccc1-c1coc2c3c(ccc2c1=O)OC(C)(C)C=C3`, the IC50 (with U-251; with B16; in test [4]; in the test on HUVEC [5]; in the test with A-375; with HepG2) was greater than 10 µM in each case.
On to `CC1(C)C=Cc2c(ccc3c(=O)c(-c4cccc(C(F)(F)F)c4)coc23)O1`, for which the half-maximal inhibitory concentration (IC50) (in the test with U-251; with B16; in test [4]; with HUVEC [5]; in the test with A-375; in the test on HepG2) was greater than 10 µM throughout.
As for `CCOc1ccc(-c2coc3c4c(ccc3c2=O)OC(C)(C)C=C4)cc1`, the IC50 (in the test on U-251; in the test on B16; in test [4]; in the test on HUVEC [5]; in the test on A-375; in the test with HepG2) was greater than 10 µM in each case.
